The text below walks through data of article PMC11105966 (Journal of medicinal chemistry, 2024).

One series relates to MCF7 cells. As to the kind of experiment: MTT cytotoxicity assay, MCF7 cells. The class given is cell-based, human. An outline of the steps:
(§1)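 Cells seeded at 4000–7000 per well in 10% FBS medium. Lines were grown at 37°C, 5% CO2: MCF-7, LM3–3, BT-20 and BT-474 in DMEM/10% FBS; MDA-MB-468 in RPMI 1640/5% FBS; SUM159PT in Ham's F-12/5% FBS with insulin and hydrocortisone. At 70–80% confluence, test compound was added at 0.2–1000 nM for 72 h, then MTT. Viability relative to untreated cells; IC50 from Hill-slope fit.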
On the technique in general: Formazan colour is commonly taken as a measure of viable cells.

Series [1] has as its target DNA-bound ER/SRC-3/P300 complex (Homo sapiens, UniProt Q9Y6Q9). As to the kind of experiment: Biotinylated ERE pull-down assay. The format is biochemical. An outline of the steps: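 Baculovirus-expressed, affinity-purified His-SRC-3-flag was incubated with test compound or vehicle for 30 min on ice, 0.1 μg protein. Then 0.1 μg recombinant ERα and His-p300 and an ERE-containing DNA oligo were added with 1 μM 17-β estradiol for 1 h on ice. The ER complex was pulled down and bound SRC-3 and p300 quantified by western blot.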

The conditions of series [2]: mice; cited from earlier work.
The subject of another series is LNCaP cells. The experiment in a line: LNCaP xenograft mouse model. The class given is in vivo, SCID mice. An outline of the steps:
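1×10^7 LNCaP cells were implanted subcutaneously on both sides of the back of male SCID mice. Daily 10 mg/kg i.p. dosing or vehicle started 4 weeks after inoculation and ran for 4 weeks. Tumor size (length × width × width/2) measured weekly. Survival endpoint was tumor diameter of 3.0 cm. Ki67, cleaved caspase 3 and CD31 IHC on tumor sections at the end of treatment.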

For the next series, the system named is AR-PDX tumor cells 118b. The experiment in a line: Intra-femoral bone metastasis mouse model of prostate cancer. The format is in vivo, SCID mice. As to conditions: 10 mg/kg/day i.p., four weeks; for reduction in femur volume compared to vehicle: CT imaging. The procedure, abridged:
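1 × 10^5 AR-PDX 118b cells were injected […] into male SCID mice aged 8–9 weeks. Two weeks later, n=9 per group received vehicle or 10 mg/kg/day i.p. for 4 weeks; x-ray imaging every two weeks. Femurs were collected at the end. CT 3D reconstruction was done on 5 femurs per group, plus histology; tumor/femur area ratio. Left femur as negative control.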

A further series addresses hERG (Homo sapiens, UniProt Q12809). The class given is cell-based.
The subject of series [3] is mouse primary hepatocytes. The experiment in a line: MTT cytotoxicity assay, mouse primary hepatocytes. As to conditions: for pIC50: Mus musculus, Hepatocyte; for toxicity in mouse primary hepatocytes: up to 1000 nM. The format is cell-based. An outline of the steps: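 Primary hepatocytes were isolated by collagenase perfusion from an adult female CD-1 mouse. They were maintained in M199 medium with 10% FBS at 37°C, 5% CO2.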

The nature of series [4]: Stability in human plasma. The class given is in vitro ADME. As to conditions: Fig S2.
Series [5] concerns seven human cancer cell lines known to overexpress SRC-3. As to the kind of experiment: MTT cytotoxicity, panel of seven human cancer cell lines. The class given is cell-based. As to conditions: read-out: IC50 values across the cancer cell lines. An outline of the steps:
as §1

A short description of another series: Percentage of free drug. The class given is in vitro ADME.
Series [6] is described as follows: Full pharmacokinetic profile, IV and oral, CD-1 mice. The format is in vivo. As to conditions: male, CD-1, mouse, plasma; for Cmax: po, 10 mg/kg. The procedure, abridged: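 Male mice, 6 weeks, n=3 per route. Test compound in 20% DMSO, 16% PEG, 4% dextrose in PBS: IV 1 mg/kg (0.5 mg/mL) or oral gavage 10 mg/kg (1 mg/mL). 10 μL blood taken from 2 or 15 min to 48 h. Plasma measured by LC-MS/MS against 0.5–1000 ng/mL calibration standards with four QC levels. Non-compartmental extravascular PK fit.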

Series [7] in a line: Maximum tolerated dose / tolerability in mice. The format is in vivo.
A short description of a further series: Water solubility. The format is physicochemical.
The test system of series [8] is prostate cancer PDX organoids. As to the kind of experiment: Inhibition assay in prostate cancer PDX organoids. As to conditions: 2 weeks treatment. The format is cell-based, human. An outline of the steps:
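Tumors grown in SCID mice were digested with collagenase I and III to single cells. 20000 cells were embedded in collagen gel, set 20 min at 37°C, then cultured overnight at 37°C, 5% CO2. Test compound or vehicle given for 14 days, at least 5 wells per dose. Organoids imaged and counted on day 14; Student t test.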

Series [9] relates to 78 targets, including GPCRs, ion channel, receptors, kinase, enzymes and transporters. The experiment in a line: SafetyScreen panel against 78 targets. As to conditions: at 10 μM. The procedure, abridged:
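Commercial off-target safety panel covering GPCR (calcium flux agonist/antagonist, cAMP), ion channel (hERG blocker) and non-kinase enzyme assays. Test compound was screened at 10 μM, with RC50 values determined for interacting targets.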

A further series has as its system MDA-MB-468 cells. As to the kind of experiment: Wash-out experiment in MDA-MB-468 cell line. The format is cell-based, human. As to conditions: drug washed out with PBS, total incubation 72 h, MTT. The procedure, abridged: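 MDA-MB-468 cells were grown in RPMI 1640 with 5% FBS. They were exposed to test compound for varying durations, washed with PBS, and kept in culture to a total of 72 h. Viability was read by MTT, and EC50 and EC90 were derived for each exposure time.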

In the next series the test system is PANC-1-shSRC-3.1 cells. The experiment in a line: MTT viability, SRC-3 knock-down cells shSRC-3.1. The format is cell-based, human. As to conditions: PANC-1 shSRC-3.1 and shSRC-3.2 vs control/parental cells. An outline of the steps: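 SRC-3 was stably knocked down in PANC-1 cells with lentiviral shRNAs (shSRC-3.1, shSRC-3.2; shCtrl control), and SRC-3 levels were checked by western blot. Cells were treated with varying doses of test compound for 72 h and viability read by MTT. The IC50 of knock-down cells was compared with that of control cells to give the fold change.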

A further series relates to Panc-1-Luc cells. The experiment in a line: Orthotopic Panc-1 PDAC mouse model. As to conditions: 10 mg/kg i.p. once per day, 8 weeks, orthotopic PDAC mice. The format is in vivo, SCID mice. The procedure, abridged: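 0.5×10^6 Panc-1-Luc cells were implanted orthotopically in the pancreas of male SCID mice aged 8 weeks. Mice were randomized by luciferase imaging (n=5 per group). From day 8, test compound 10 mg/kg i.p. or vehicle was given daily. Luciferase imaging and body weight were recorded weekly; tumors harvested at day 63.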

Where [10] appears, read: cytotoxicity to MCF7 cells, MTT assay, 72 h, mean of triplicate.

pIC50: −log10 of the molar value. Values after ≈ are worked out from the molar mass of the structure shown. Values joined by “and” are separate entries in the source; they are usually repeats but may differ in a detail not shown here. Equal values may be shown once. Read-outs that look alike come from different tables or passages of the source.

For orientation: pIC50 means the IC50 on a negative log10 scale, so that one unit is a factor of ten. As usually defined, the AUC(0-t) is exposure summed from dosing to a finite time, without extrapolation to infinity. A low value points to low exposure. As usually defined, the Cmax is the highest concentration seen after dosing. As a reminder, the solubility is the dissolved amount per volume that the medium holds. In general, half-life refers to how long it takes for the measured level to halve. Higher therefore signals slow decline.

Chain of DNA-bound ER/SRC-3/P300 complex (Q9Y6Q9 whole entry, one chain of several): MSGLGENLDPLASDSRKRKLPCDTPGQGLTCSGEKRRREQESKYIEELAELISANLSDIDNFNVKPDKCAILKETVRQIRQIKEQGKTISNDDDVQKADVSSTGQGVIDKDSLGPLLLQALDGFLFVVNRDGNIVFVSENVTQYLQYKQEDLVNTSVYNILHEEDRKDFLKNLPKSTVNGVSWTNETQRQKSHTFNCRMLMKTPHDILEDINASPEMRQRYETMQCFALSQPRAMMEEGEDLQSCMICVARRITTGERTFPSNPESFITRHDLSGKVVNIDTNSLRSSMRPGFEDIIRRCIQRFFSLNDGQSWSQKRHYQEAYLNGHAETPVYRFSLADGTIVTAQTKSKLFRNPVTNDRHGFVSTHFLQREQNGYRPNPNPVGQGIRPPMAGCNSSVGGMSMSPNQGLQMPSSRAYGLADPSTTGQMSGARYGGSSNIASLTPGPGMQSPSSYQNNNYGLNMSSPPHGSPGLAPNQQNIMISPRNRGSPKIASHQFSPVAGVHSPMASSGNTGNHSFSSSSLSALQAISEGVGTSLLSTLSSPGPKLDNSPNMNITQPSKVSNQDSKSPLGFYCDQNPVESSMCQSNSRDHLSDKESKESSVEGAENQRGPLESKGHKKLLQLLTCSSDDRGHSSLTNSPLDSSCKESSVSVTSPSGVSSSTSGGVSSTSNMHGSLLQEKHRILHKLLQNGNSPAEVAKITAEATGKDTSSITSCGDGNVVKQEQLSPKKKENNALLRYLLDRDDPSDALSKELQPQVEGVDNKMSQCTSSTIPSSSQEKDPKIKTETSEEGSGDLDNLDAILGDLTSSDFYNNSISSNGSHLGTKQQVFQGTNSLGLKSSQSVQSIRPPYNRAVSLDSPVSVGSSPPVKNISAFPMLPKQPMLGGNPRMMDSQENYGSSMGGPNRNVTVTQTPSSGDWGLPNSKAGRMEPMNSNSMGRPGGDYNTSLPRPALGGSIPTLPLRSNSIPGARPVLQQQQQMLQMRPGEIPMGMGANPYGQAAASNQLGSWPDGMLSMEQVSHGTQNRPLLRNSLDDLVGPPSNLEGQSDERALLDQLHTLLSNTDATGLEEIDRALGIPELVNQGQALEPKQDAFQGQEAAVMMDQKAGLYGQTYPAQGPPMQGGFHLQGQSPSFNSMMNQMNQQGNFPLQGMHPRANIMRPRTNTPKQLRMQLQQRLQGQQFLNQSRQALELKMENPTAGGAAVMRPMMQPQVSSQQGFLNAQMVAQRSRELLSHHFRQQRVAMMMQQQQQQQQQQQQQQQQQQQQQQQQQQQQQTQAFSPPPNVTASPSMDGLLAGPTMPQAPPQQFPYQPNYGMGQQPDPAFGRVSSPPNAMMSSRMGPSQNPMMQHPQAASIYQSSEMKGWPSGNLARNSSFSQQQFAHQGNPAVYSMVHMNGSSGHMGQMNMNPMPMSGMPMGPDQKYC
Chain of hERG (Q12809 whole entry, the tested form may be a part): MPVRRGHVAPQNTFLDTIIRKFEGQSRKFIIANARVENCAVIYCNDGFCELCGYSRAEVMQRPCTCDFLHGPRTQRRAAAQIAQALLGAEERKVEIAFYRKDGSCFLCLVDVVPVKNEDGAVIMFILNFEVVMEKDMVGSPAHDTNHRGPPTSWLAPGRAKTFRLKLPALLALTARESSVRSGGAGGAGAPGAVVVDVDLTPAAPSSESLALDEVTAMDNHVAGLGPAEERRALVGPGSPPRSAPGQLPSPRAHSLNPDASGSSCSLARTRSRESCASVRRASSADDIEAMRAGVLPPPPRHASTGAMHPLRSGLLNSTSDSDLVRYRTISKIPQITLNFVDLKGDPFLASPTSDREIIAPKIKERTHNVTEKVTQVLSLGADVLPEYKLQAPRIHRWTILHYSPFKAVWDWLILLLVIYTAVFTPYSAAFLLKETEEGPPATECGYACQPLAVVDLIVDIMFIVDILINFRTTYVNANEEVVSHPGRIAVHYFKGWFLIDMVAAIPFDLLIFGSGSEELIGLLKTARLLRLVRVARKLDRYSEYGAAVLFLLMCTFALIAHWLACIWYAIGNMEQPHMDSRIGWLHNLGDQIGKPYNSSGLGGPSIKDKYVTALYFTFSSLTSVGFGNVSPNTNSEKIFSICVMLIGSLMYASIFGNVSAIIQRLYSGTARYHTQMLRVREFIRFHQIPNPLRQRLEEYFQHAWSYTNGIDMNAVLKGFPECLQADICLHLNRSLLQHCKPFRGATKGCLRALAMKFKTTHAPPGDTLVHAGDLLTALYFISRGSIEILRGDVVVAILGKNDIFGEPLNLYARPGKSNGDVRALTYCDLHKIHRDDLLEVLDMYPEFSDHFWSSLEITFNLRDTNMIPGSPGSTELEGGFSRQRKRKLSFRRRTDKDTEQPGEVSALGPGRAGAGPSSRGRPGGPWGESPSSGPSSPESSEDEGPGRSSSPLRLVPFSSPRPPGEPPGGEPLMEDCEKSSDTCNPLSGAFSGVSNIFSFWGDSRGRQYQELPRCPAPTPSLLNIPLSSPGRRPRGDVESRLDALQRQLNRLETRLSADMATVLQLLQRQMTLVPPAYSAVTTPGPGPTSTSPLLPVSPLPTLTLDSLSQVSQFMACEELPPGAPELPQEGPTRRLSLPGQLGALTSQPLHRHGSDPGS

Compound “1-(1-methyl-1H-benzo[d]imidazol-2-yl)-3-(pyridin-2-yl)-1H-pyrazol-5-ol [compound 12]” showed a negative logarithm of the IC50 (pIC50) in the series with MCF7 cells (setting [10]) below 6.00.

In the series with MCF7 cells (setting [10]), “6-((E)-1-(((E)-5,6-dichloro-1-methyl-1,3-dihydro-2H-benzo[d]imidazol-2-ylidene)hydrazineylidene)ethyl)nicotinamide [6g]” showed a pIC50 of 8.57.

Compound “6-((E)-1-(((E)-5,6-difluoro-1-methyl-1,3-dihydro-2H-benzo[d]imidazol-2-ylidene)hydrazineylidene)ethyl)-N-hydroxynicotinamide [6m]” had a pIC50 with MCF7 cells (setting [10]) below 6.00.

For `C/C(=N\NC1Oc2ccccc2N1C)c1ccc(F)cn1` (stereo not drawn) [8a, (E)-2-(2-(1-(5-fluoropyridin-2-yl)ethylidene)hydrazineyl)-3-methyl-2,3-dihydrobenzo[d]oxazole], the “effect on the ER complex” value in series [1] (at 1.5 μM) was “did not affect the ER complex”. In the series with MCF7 cells (Homo sapiens, MCF7, 72 h), this compound gave a negative-log IC50 (pIC50) below 6.00.

In the case of `C/C(=N\Nc1nc2ccccc2n1C)c1ccccn1` [SI-2], the plasma half-life in series [2] is 1 h and ~ 1 h.

Regarding `C/C(=N\Nc1nc2cc(F)c(F)cc2n1C)c1ncccn1` [SI-10, (E)-5,6-difluoro-1-methyl-2-(((E)-1-(pyrimidin-2-yl)ethylidene)hydrazineylidene)-2,3-dihydro-1H-benzo[d]imidazole], in the series with LNCaP cells (10 mg/kg i.p. once per day, 3.0 cm tumor diameter endpoint), the mouse survival entry is given as “significantly prolonged”. In the series on LNCaP cells (IHC at end of treatment, vehicle 2%), the “cleaved caspase 3 positive tumor cells” value is listed as “Approximately 10%”. For the same compound, in the series on LNCaP cells (IHC at end of treatment, vehicle more than 50% positive), the “Ki67 positive cells in tumors” value is “significantly lower”. For the same compound, in the series with AR-PDX tumor cells 118b, the “decrease of ratio of tumor area to femur area” value is listed as “over 50%” and the “reduction in femur volume compared to vehicle” value was above 55%. The hERG inhibition entry at hERG (at 30 μM) is “did not show appreciable hERG inhibition”. Besides, in [3], the negative logarithm of the IC50 (pIC50) was below 6.00 and the “toxicity in mouse primary hepatocytes” value is “did not observe any toxicity”. Moreover, in [4], the “stability in human plasma” value is given as “excellent stability”. The negative-log IC50 (pIC50) in series [5] is 7.49 to 9.00. The “percentage of free drug” value in the series “Percentage of free drug” is recorded as 6.6%. The compound also showed an area under the curve AUC(0-t) in series [6] (iv, 1 mg/kg) of 0.29 µM·h. Also, the maximum concentration (Cmax) in [6] was determined as 1140 nM. For the same compound, the body weight result in [7] (50 mg/kg or 100 mg/kg, once per day, 4 weeks) is on record as “did not cause any loss of body weight”. The acute tolerability entry in series [7] (oral administration up to 100 mg/kg (highest dose tested)) is “did not cause appreciable stress”. This compound showed a solubility in the series “Water solubility” of 22.8 µM (≈ 6.89 µg/mL).

As for `C/C(=N\N=c1/[nH]c2cc(F)c(F)cc2n1C)c1ccc(F)cn1` [SI-12, (E)-5,6-difluoro-2-(((E)-1-(5-fluoropyridin-2-yl)ethylidene)hydrazineylidene)-1-methyl-2,3-dihydro-1H-benzo[d]imidazole], the “formation and growth of organoids” value in series [8] is recorded as “effectively suppressed”. Moreover, in the series on AR-PDX tumor cells 118b, the “decrease of ratio of tumor area to femur area” value is listed as “over 50%” and the “reduction in femur volume compared to vehicle” value is given as above 55%. Further, the hERG inhibition entry at hERG (at 10 μM) was “moderate hERG inhibition”. Further, in series [1] (at 0.15 μM, SRC-3 protein 0.13 μM), the “recruitment of SRC-3 and p300 in the ER complex” value is on record as “significantly decreased”. Further, in series [3], the pIC50 is below 6.00 and the “toxicity in mouse primary hepatocytes” value is reported as “did not observe any toxicity”. For the same compound, in [9], the “interactions with other targets of the panel” value is reported as “minimal”. In addition, in the series on MDA-MB-468 cells, the “treatment time sufficient to achieve maximal cytotoxicity” value lay in the range of 3 to 6 h. Also, the “stability in human plasma” value in [4] is on record as “excellent stability”. For the same compound, the “fold reduction of potency in SRC-3 knock-down cells vs control cells” value in the series on PANC-1-shSRC-3.1 cells is on record as “approximately 5 fold”. The “fold reduction of potency in SRC-3 knock-down cells vs control cells” value in the series with PANC-1-shSRC-3.1 cells (listed as SI-12 (6c)) is reported as 4.7 ~5.8 fold. In addition, the body weight result with Panc-1-Luc cells is listed as “did not cause any mice body weight change”. Also, the “percentage of free drug” value in the series “Percentage of free drug” is given as 2.2%. Further, in series [6] (iv, 1 mg/kg), the AUC(0-t) came out at 2.31 µM·h and the half-life was 1320 min. Also, the peak concentration (Cmax) in series [6] turned out to be 2740 nM. The solubility in “Water solubility” was found to be 3.8 µM (≈ 1.21 µg/mL).

“(E)-2-(2-(1-(5-fluoropyridin-2-yl)ethylidene)hydrazineyl)-3-methyl-2,3-dihydrobenzo[d]thiazole [8b]”: the pIC50 with MCF7 cells (setting [10]) is below 6.00.

On to “methyl 6-((E)-1-(((E)-5,6-dichloro-1-methyl-1,3-dihydro-2H-benzo[d]imidazol-2-ylidene)hydrazineylidene)ethyl)nicotinate [6f]”, for which the negative logarithm of the IC50 (pIC50) in the series with MCF7 cells (setting [10]) is 8.54.
